Cytotoxicity data for 71 molecules are collected here from ChEMBL document CHEMBL4513216, “Probing the Open Global Health Chemical Diversity Library for Multistage-Active Starting Points for Next-Generation Antimalarials” (ACS Infect Dis, 2020).

Structures are written as SMILES.

The series is described as follows: Toxicity liver stage against HepG2, at 10uM. The class given is cell-based. Particulars: human, HepG2-A16-CD81EGFP cells; read-out: INHIBITION
Set-up: test concentration 10 uM, cell line HepG2-A16-CD81EGFP. An outline of the steps:
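Uninfected HepG2-A16-CD81EGFP cells, 3 × 10^3 per well, 1536-well, plated on prespotted compound at 10 μM final, parasite-free screening media added to match infected plates; puromycin 10 μM positive, DMSO 0.5% negative; run in parallel with 48 h PbLuc assay at 37 °C, 5% CO2; viability by CellTiter-Glo luminescence, normalized to controls.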
`Cc1nc2c(Nc3cccc(C#N)c3)nc(N)nc2n1C`: the cytotoxicity at 10 µM is -1.87%.
The result for `COCCOc1ccc(CNc2cnc3ccccc3n2)cn1` reads 8.15%; that for `CN1CCN(C(=O)c2cn(Cc3ccccc3)c3ncccc23)CC1`, -6.63%.
As for `CCOC(=O)Cc1csc(NC(=O)c2cc3n(n2)CCCO3)n1`, the cytotoxicity at 10 µM is -11.9%.
The figure for `CC(C)(C)C(=O)NCCn1ccc(-c2ccccn2)n1` is 6.47%; for `O=C1NCCC12CN(CC1CC1)CC21CCNCC1` (stereo unspecified) it is -5.31%.
The result for `Cc1cccc(N2CC[C@@H]3[C@@H](CO[C@H]3CNC(=O)c3ccco3)C2)n1` reads -1.67%; that for `Cc1csc([C@@H]2C[C@@H]3CCN(C(=O)c4cnccn4)C[C@H]3O2)n1`, 2.08%; that for `O=C(c1cnc2ccc(F)cc2c1NCc1ccccn1)N1CCCC1`, 3%.
In the case of `Cc1c(C(=O)O)cnn1-c1ccc(-c2nc(C(C)C)no2)cn1`, the cytotoxicity at 10 µM was -3.42%.
The result for `Cc1noc(C2CCCCN2C(=O)NC2CCCC2)n1` (stereo unspecified) reads 2.4%; that for `O=C1CC[C@H]2[C@H](CCN2C(=O)C2CCCO2)N1CCN1CCCC1` (stereo partly specified), -4.66%; that for `CCOC(=O)c1sc(NC(=O)C(C)(C)C)c(C#N)c1C`, 9.04%.
The figure for `Cc1nn(CCCNC(=O)C2CCN(S(C)(=O)=O)CC2)cc1Br` is -7.24%.
Regarding `CCN1C(=O)C(C)(C)c2cc(NC(=O)c3ccn(CC)n3)ccc21`, the cytotoxicity at 10 µM came to 9.65%.
The result for `CCn1cc(S(=O)(=O)N2CCCC3(CC=CNC3=O)C2)c(C)n1` (stereo unspecified) reads -7.56%.
For the molecule `OCC(CO)N1CCC(c2nccnc2Nc2cnccn2)CC1`, the cytotoxicity at 10 µM was -10.5%.
The figure for `CC(=O)N1CCN([C@@H]2CN(C(=O)Cc3ccccc3C)C[C@H]2O)CC1` is -6.94%.
With `CN(C)c1cc(C2CCCN(S(=O)(=O)c3cn(C)cn3)C2)ccn1` (stereo unspecified), the cytotoxicity at 10 µM is -14.4%.
With `CC(C)(C)C(O)CN1CCN(Cc2cccc(C#N)c2)CC1` (stereo unspecified), the cytotoxicity at 10 µM was 3.7%.
The result for `Cc1nnc(NCc2ccc(Br)cc2)o1` reads 1.66%; that for `Cc1nc2cc(F)cc(C(=O)N3CCN(CC(C)O)CC3)c2nc1C` (stereo unspecified), 4.5%; that for `CC(c1ccc(S(N)(=O)=O)cc1)N(C)C(=O)c1ccccc1I` (stereo unspecified), -0.629%.
Take `COc1c(CNC2CCN(CC(=O)NC3CC3)CC2)c(C)nn1C`: the cytotoxicity at 10 µM amounted to 7.76%.
With `c1cc(-c2noc(-c3cc(C4CC4)[nH]n3)n2)cc(N2CCCCC2)n1`, the cytotoxicity at 10 µM came out at 3.05%.
The figure for `CCn1c(C)nnc1CN(C)C1CCN(Cc2sc(C)nc2C)C1` (stereo unspecified) is 6.47%; for `Cc1ccc(C(=O)NC2CCN(Cc3noc(C(C)(C)C)n3)CC2)s1` it is 1.33%.
As to `Cc1cccc(-c2nc(CN3CC(n4nc(C)cc4C)C3)no2)c1`, the cytotoxicity at 10 µM turned out to be 1.37%.
`O=C(c1cccc(-n2cnnn2)c1)N1CCC2(CC1)OCCO2`: the cytotoxicity at 10 µM was -126%.
The figure for `CC1CN(C(=O)Nc2cccc(CN3CCOC3=O)c2)CCO1` (stereo unspecified) is -7%; for `Cc1ncsc1CCN1CCC(N(C)Cc2ncc(C(C)C)o2)C1` (stereo unspecified) it is -7.49%.
The figure for `Clc1ccc(NCc2nnc(C3CC3)o2)cc1Cl` is -12.4%; for `Cc1cc(NC(=O)CN2CCCC(Cn3cncn3)C2)on1` (stereo unspecified) it is 1.68%; for `Cc1c(C(=O)NC2(C#N)CCCC2)nnn1-c1ccccc1Cl` it is -6.75%.
The figure for `CCN(CCCNC(=O)c1cc2cccc(F)c2o1)S(C)(=O)=O` is 4.35%; for `O=S(=O)(CCCNCCn1cccn1)c1ccccc1` it is 5.96%; for `OC(COc1ccccc1Br)COC1CCOCC1` (stereo unspecified) it is -8%.
In the case of `CC(C(=O)N(C)C)S(=O)(=O)c1cc2c(cc1Cl)OCCO2` (stereo unspecified), the cytotoxicity at 10 µM came to 7.71%.
For the molecule `CC(C)c1nsc(N2CCn3c(nnc3C(F)(F)F)C2)n1`, the cytotoxicity at 10 µM was 5.83%.
The figure for `Cc1cc(CN2CCN(S(=O)(=O)c3c(C)c(Cl)cc(C)c3Cl)CC2)on1` is -8.87%; for `CC(CO)(NC(=O)Nc1nncs1)C1CCCCC1` (stereo unspecified) it is 4.17%.
The figure for `CC(O)CNc1nc(-c2cccnc2)nc2c1CCC2` (stereo unspecified) is 9.8%; for `COCC1CN(C(=O)Nc2cc(Cl)cc(Cl)c2)CCO1` (stereo unspecified) it is -4.44%; for `CCC(C)CN(C)C(=O)NCc1ccccc1-n1cccn1` (stereo unspecified) it is 8.75%.
As for `O=C(NCC1CC1)C1CSCN1S(=O)(=O)c1cccc(F)c1` (stereo unspecified), the cytotoxicity at 10 µM is -14.3%.
The result for `Cc1cc(C)n(CC2CN(Cc3cccc(C(N)=O)c3)CCO2)n1` (stereo unspecified) reads -4.97%; that for `COc1ccc2c(c1)OCC(Cc1cc(N3CCCC3)cnn1)C2` (stereo unspecified), -18.1%; that for `CCc1ccc(CN2CCCC(c3nn(C)c(=O)n3CC)C2)nc1` (stereo unspecified), 1.93%.
The figure for `CCn1c(-c2ccccc2)nn(CC(=O)NCCc2ccc(C)s2)c1=O` is 7.69%.
`CSCCCN1CCc2nc(N(C)C)nc(N3CCC(O)CC3)c2C1`: the cytotoxicity at 10 µM is -4.67%.
The result for `O=S(=O)(c1ccc(-c2nc3c([nH]2)CCNC3)cc1)N1CCCC1` reads -2.09%.
The result for `Cc1cc(CC(=O)N2CCN(CC(C)C)[C@@H]3CS(=O)(=O)C[C@@H]32)ccc1F` reads -2.22%; that for `Cn1ccnc1-c1ccc(NCC2COCCO2)nn1` (stereo unspecified), 9.3%; that for `COc1cccc2c1OCC(CNC(=O)COCC(F)(F)C(F)F)C2` (stereo unspecified), -134%.
The result for `CCOC(=O)N1CCN(CC(=O)Nc2nnc(CC)s2)CC1` reads -8.94%.
Consider `COc1ccccc1[C@@H]1CN(CC(=O)N2CCCCC2)C[C@H]1C(=O)O`, for which the cytotoxicity at 10 µM was -2.82%.
The result for `CS(=O)(=O)N1CCC(c2nnc(Cn3ccnc3)n2C2CC2)CC1` reads -1.24%; that for `CCCN(CC)c1cc(C2CCNCC2)nc(C)n1`, -7.33%; that for `CCC(N)c1ccccc1OCC(=O)N1CCCC1` (stereo unspecified), -5.16%.
Consider `CC(C(=O)NCCOc1ccc(F)cc1)n1cncn1` (stereo unspecified), for which the cytotoxicity at 10 µM is -1.46%.
In the case of `Cc1cc(CN2CCN(C(=O)NCc3cccs3)CC2)no1`, the cytotoxicity at 10 µM is -11.6%.
The figure for `Cc1cnn(CC2CCCCN2C(=O)c2n[nH]c3ccccc23)c1` (stereo unspecified) is -8.25%; for `Cc1cnn(C2CCCN(C(=O)c3cn(-c4ccccc4)nc3C)C2)c1` (stereo unspecified) it is -5.46%; for `Cc1nn(C)c(N(C)C)c1CNCc1ccnc(N2CCCC2)c1` it is -11.4%.
The figure for `Cc1cnc(CN(C)C2CCN(Cc3nnc(C4CC4)o3)C2)o1` (stereo unspecified) is 5.25%; for `O=C(CCCOc1cccc(F)c1)N1CCCC(n2cccn2)C1` (stereo unspecified) it is -16%; for `CN1N=C(C(=O)Nc2cc(F)ccc2OCC2CCCO2)CCC1=O` (stereo unspecified) it is -8%.
Regarding `O=C(NCCN1CCCC1)c1nc2c(o1)CN(C(=O)c1cccnc1)C2`, the cytotoxicity at 10 µM was -1.08%.
As to `Cn1cc(CN2CCC[C@]3(C(=O)O)CN(c4ncccn4)C[C@@H]3C2)cn1`, the cytotoxicity at 10 µM turned out to be 4.89%.
The result for `O=C(N1CCOCC1)N1C[C@@H]2CC[C@H]1CN(C1Cc3ccccc3C1)C2` reads -4.55%; that for `COCCOCC1(CNCc2ccc(F)cc2)C[C@@H](O)[C@@H](O)C1` (stereo partly specified), -3.1%.
